Out of some 360,000 compounds screened, about 770 (0.21%) were called active. This excerpt belongs to a sample that is enriched for actives. Unmarked numbers belong to inactive results.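 The calls were made as follows: active = inhibition at least 30% at 10 µM, raw YFP signal under a set limit, fluorescence ratio 0.5 to 1.5; inactive = the rest.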

For the assay, the target named is Sentrin-specific protease 1 (Homo sapiens) (UniProt Q9P0U3). In words: human SENP1 catalytic domain inhibitors, primary screen, biochemical, FRET, uHTS (AID 624204).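 Also: 0% = enzyme with DMSO and 100% = no enzyme wells.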 As to conditions: recombinant SENP1 catalytic domain, CyPet-SUMO1-YPet FRET cleavage; at 10 µM; hits give high values. The gist of the method: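 Test system: recombinant human SENP1 catalytic domain, His6-tagged / Medium: pH 8 Tris buffer with EDTA, NaCl, BME, BSA, NP40, catalase / Also added: SUMO1 FRET substrate flanked by Cypet and Ypet, 25 nM / Times: 50 min reaction at room temperature / Signal: FRET, CFP and YFP emission / Control set: no-enzyme low control and enzyme-plus-DMSO high control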
Sentrin-specific protease 1 (Homo sapiens), sequence (Q9P0U3 419-644 limits assumed): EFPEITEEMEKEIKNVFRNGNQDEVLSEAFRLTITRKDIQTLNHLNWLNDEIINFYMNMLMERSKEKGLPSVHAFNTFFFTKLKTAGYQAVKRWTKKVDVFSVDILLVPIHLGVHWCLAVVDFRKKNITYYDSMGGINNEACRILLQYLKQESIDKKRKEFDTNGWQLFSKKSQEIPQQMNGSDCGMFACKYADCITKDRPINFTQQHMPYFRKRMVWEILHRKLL
`CC1CCN(C2=NC(=O)/C(=C/c3cn[nH]c3-c3ccccc3)S2)CC1`: the inhibition is -1.05%.

As to `COc1ccc2oc(C(=O)OCC(=O)N(CC(C)C)c3c(N)n(Cc4ccccc4)c(=O)[nH]c3=O)c(C)c2c1`, the inhibition is -9.9%.

For the compound `O=C(CSc1nnc(-c2ccncc2)n1-c1ccc(Cl)cc1)Nc1ccc(C(=O)O)cc1`, the inhibition is 0.469%.

Consider `Cc1ccc(Cn2nnc3c(=O)[nH]c(C4CCN(S(=O)(=O)/C=C/c5ccccc5)CC4)nc32)cc1`, for which the inhibition was -2.14%.

Take `Cc1ccc(C(=O)N/N=C\c2cc(Br)c(Br)o2)cn1`: the inhibition is 41.1% (active).

`Cc1cccc(N(C(=O)Cc2cccs2)C(C(=O)NCc2ccco2)c2ccncc2)c1` (configuration not stated): the inhibition was -0.142%.

Turning to `Cc1ncc(CO)c(/C=N/NC(=O)c2cccc(S(=O)(=O)N3CCCC3)c2)c1O`, the inhibition was -24.8%.

Consider `COc1ccc(CCNS(=O)(=O)c2cc3c(cc2C)NC(=O)CO3)cc1OC`, for which the inhibition was 2.06%.

Take `O=C(c1ccc(-n2cnnn2)cc1)N1CCN(C(c2ccccc2)c2ccccc2)CC1`: the inhibition is 0.954%.

Turning to `Brc1cc(/C=N/n2cnnc2)oc1Br`, the inhibition was 2.85%.

For `CCCn1c(=O)c2ccccc2n2c(SCC(=O)/C(C#N)=C(\C)N)nnc12`, the inhibition was -2.1%.

On to `Cc1ccccc1CN1C(=O)CSCC1(C)C(=O)Nc1c(C)cccc1C` (configuration not stated), for which the inhibition was -2.15%.

On to `O=C(CN1CCOCC1)Nc1c(-c2ccccc2)c2cc(Br)ccc2[nH]c1=O`, for which the inhibition is -0.407%.

For `O=S(=O)(c1ccc(F)cc1)N1CCN(C(=S)NC2CCCC2)CC1`, the inhibition was 2.06%.

On to `COCC(C)NC(=O)c1ccc(-n2nc(C(F)(F)F)cc2-c2cccs2)cc1` (configuration not stated), for which the inhibition was -1.75%.

As to `CCn1nnnc1SCC(=O)c1ccc(C)cc1C`, the inhibition was 1.48%.

For `CC1(C)CN(c2ccc(-c3ccnc4ncnn34)cc2)C1=O`, the inhibition is -1.93%.

On to `CCCCCn1nnnc1-c1nc2cc3ccccc3cc2[nH]c1=O`, for which the inhibition was 70.6% (active).

As to `CCN(CC)c1ccc(S(=O)(=O)N2CCOCC2)cc1NC(=O)CSc1cccc[n+]1[O-]`, the inhibition was 3.85%.

As for `O=C(CN1CCN(S(=O)(=O)c2ccc(Br)cc2)CC1)Nc1ccccc1C(=O)c1ccccc1`, the inhibition is 0.864%.

`O=C(OCC(=O)N1CCCCCC1)c1ccc(Br)c(S(=O)(=O)N2CCOCC2)c1`: the inhibition was 2.31%.

As to `CN(C)C(=O)c1cccc(-c2cnc3c(NC=O)cc(-c4ccc(C(=O)N5CCOCC5)cc4)cn23)c1`, the inhibition is -29.9%.

As for `c1coc(-c2nc3nc4ccccc4n3nc2-c2ccco2)c1`, the inhibition is 86.8% (active).

Take `CC(=O)N1CCOc2ccc(S(=O)(=O)N3CCN(c4cccc(C(F)(F)F)c4)CC3)cc21`: the inhibition was 2.33%.

Take `O=C(CC1CCCCC1)NCc1ccc(F)cc1`: the inhibition is 1.88%.

For `O=C(CCn1nnc2ccccc2c1=O)N[C@@H](Cc1c[nH]c2ccccc12)C(=O)O`, the inhibition was 0.24%.

Consider `COc1ccc(N2CCN(C(=O)c3ccc(N4CCCCS4(=O)=O)cc3)CC2)cc1`, for which the inhibition is -2.08%.

`O=C(Nc1cccc(OCC(=O)N2CCOCC2)c1)C1CCCCC1`: the inhibition is -0.72%.

Turning to `Cc1ccccc1Nc1c(-c2ccccc2)nc2ncccn12`, the inhibition is 14.2%.

For `CCc1ccc2ncc(C(=O)c3ccccc3)c(N3CCOCC3)c2c1`, the inhibition was -0.316%.

As for `COC(=O)c1ccc(NC(=O)CSc2nncn2-c2cccnc2)cc1`, the inhibition was -5.21%.

With `Clc1cccc(Cc2c(-c3cccc(Cl)c3)nc3ccc(Cl)cn23)c1`, the inhibition is 18.5%.

Consider `CN(C)CCN(Cc1ccccc1)S(=O)(=O)c1csc(C(N)=O)c1`, for which the inhibition was 3.33%.

For the compound `N#Cc1ccc(C(C(=O)NCc2ccccc2)n2c(=O)c(-c3ccco3)nc3ccccc32)cc1` (configuration not stated), the inhibition is -62.9%.

For `Cc1ccc2c(c1)nnc1nnc(SCC(=O)O)n12`, the inhibition was 73% (active).

For `CC(CC(=O)C1C(C)C=CCC1(C)C)NNC(N)=O` (configuration not stated), the inhibition was 1.56%.

Regarding `COC(=O)c1ccc(CNC(=O)C2CCC(=O)N(Cc3ccccn3)C2)cc1` (configuration not stated), the inhibition is 0.319%.

Regarding `NC1=NN(c2cccc(C(=O)O)c2)C(=O)C1`, the inhibition is 4.58%.

Turning to `COC1C(CO)OC(n2cnc3c(=S)nc(N)[nH]c32)C1O` (configuration not stated), the inhibition was 0.119%.

Turning to `Cc1ccc(-c2c(N)nc3ncccn23)cc1`, the inhibition is -17.5%.

On to `Cn1c(-c2sc3cc(C(F)(F)F)cnc3c2-c2ccccc2)n[nH]c1=S`, for which the inhibition was 31.9% (active).

Regarding `O=C(COc1ccc(/C=N/NS(=O)(=O)c2ccccc2)cc1)NCCc1ccccc1`, the inhibition was 3.48%.

`O=C(O)c1cc2ccccc2c(=O)s1`: the inhibition was 2.49%.

`N/C(=N\OC(=O)c1ccc2c(c1)OCO2)c1ccc(Br)cc1`: the inhibition is 2.72%.

With `Cc1ccc(NC(=O)Cn2c(=O)n(CCC(=O)NC3CCN(Cc4ccccc4)CC3)c(=O)c3ccccc32)cc1`, the inhibition was 2.04%.

Take `O=C1/C(=C\c2ccc(O)cc2)CCC1CNc1ccc(Cl)cc1` (configuration not stated): the inhibition was -58.8%.

Regarding `O=C(CNC(=O)N1CC(=O)Nc2ccccc21)Nc1ccc(Br)cc1F`, the inhibition is -5.9%.

Regarding `COc1ccc(Cl)cc1C=CC=NNC(=O)c1ccncc1`, the inhibition is 2.79%.

`Cc1ccc(NC(=O)[C@H](Cc2ccccc2)NC(=O)CC[C@H]2O[C@@H](n3ccc(=O)[nH]c3=O)[C@H](O)[C@@H]2O)cc1C`: the inhibition was 1.31%.

Regarding `CC1=CC2=NC(=O)/C(=C/c3coc4ccccc4c3=O)C(=N)N2O1`, the inhibition was -38.6%.

`O=[N+]([O-])c1ccc(N=NNc2ccc([N+](=O)[O-])cc2)cc1`: the inhibition was 67.8% (active).

For `CCOC(=O)N1CCC(O)(c2cc(C)c(C)cc2C)CC1`, the inhibition was 0.28%.

Turning to `Cc1oc2c(F)c(F)c(F)c(F)c2c1S(=O)(=O)Nc1cccc(C(F)(F)F)c1`, the inhibition is 0.0743%.

Turning to `COc1ncnc2c1N=C1CC(C)(C)CC(N)=C1S2`, the inhibition was 33.8% (active).

Consider `Cc1nn(-c2ccccc2)c(CC(C)(C)C(=O)O)c1C(=O)O`, for which the inhibition was 1.05%.

In the case of `COc1cccc(/C=N/NC(=O)c2[nH]nc3c2CCc2ccccc2-3)c1O`, the inhibition is 48.9% (active).

With `CC(/C=C/C1(O)C(C)CC(=O)CC1(C)C)OC1OC(CO)C(O)C(O)C1O` (configuration not stated), the inhibition was -6.63%.

These data come from PubChem BioAssay AID624204 (Sanford-Burnham Center for Chemical Genomics, 2012).
